Measurements collected from several papers.
Protocols differ between the studies behind these lines.
Organism: Enterobacter cloacae
Effect on: microbial growth

| Structure (SMILES) | test | system | MIC |
| --- | --- | --- | --- |
| CC(C)CNc1nc(Cl)c2c(c1O)C(=O)C1=C(O)[C@]3(O)C(=O)C(C(N)=O)=C(O)[C@@H](N(C)C)[C@@H]3C[C@@H]1C2.Cl.Cl.Cl | broth dilution | ATCC13047 | > 32 µg/mL |
| O=C(Nc1ccc2c(c1)OC(F)(F)O2)Nc1ccc(Cl)c(C(F)(F)F)c1 | – | DSM30054 | > 100 µM |
| CO[C@@H](C(N)=O)[C@H](NC(=O)c1ccc(NC(=O)c2ccc(C#N)cc2)cc1)C(=O)Nc1ccc(C(=O)Nc2ccc(C(=O)Nc3ccc(C(=O)O)cc3)c(O)c2OC(C)C)cc1 | – | DSM30054 | > 64 µg/mL |
| CN(C)[C@@H]1C(O)=C(C(N)=O)C(=O)[C@@]2(O)C(O)=C3C(=O)c4c(O)cnc(Cl)c4C[C@H]3C[C@@H]12.Cl | broth dilution | ATCC13047 | 8 µg/mL |
| C/C(=C\c1ccc(C#N)cc1)C(=O)Nc1ccc(C(=O)N[C@@H](CC(N)=O)C(=O)Nc2ccc(C(=O)Nc3ccc(C(=O)Nc4ccc(C(=O)O)cc4)c(O)c3OC(C)C)cc2)cc1 | – | DSM30054 | > 64 µg/mL |
| CNC(=O)c1cc(Oc2ccc(NC(=O)Nc3ccc(Cl)c(C(F)(F)F)c3)cc2)ccn1 | – | DSM30054 | > 100 µM |
| Cc1c(CN(C)C(=O)/C=C/c2cnc3c(c2)CC(CCN)C(=O)N3)oc2ccccc12.Cl (centres unmarked) | broth dilution | BAA2341 | 16 µg/mL |
| CN(C)[C@@H]1C(O)=C(C(N)=O)C(=O)[C@@]2(O)C(O)=C3C(=O)c4c(cc5ccc(CN6CC(F)(F)C6)cc5c4O)C[C@H]3C[C@@H]12 | broth dilution | ATCC13047 | 32 µg/mL |
| Cc1nc(Cl)c2c(c1O)C(=O)C1=C(O)[C@]3(O)C(=O)C(C(N)=O)=C(O)[C@@H](N(C)C)[C@@H]3C[C@@H]1C2.Cl | broth dilution | ATCC13047 | 32 µg/mL |
| C[C@@H](O)[C@H]1C(=O)N2C(C(=O)O)=C(S[C@@H]3CN[C@H](C(=O)N(C)C)C3)[C@H](C)[C@H]12 | – | – | 1.3 µM |
| CN(C)CCOc1c2c(c(O)c3cc(CN4CCC4)ccc13)C(=O)C1=C(O)[C@]3(O)C(=O)C(C(N)=O)=C(O)[C@@H](N(C)C)[C@@H]3C[C@@H]1C2 | broth dilution | ATCC13047 | > 32 µg/mL |
